Assay results taken from the array DNA melting data of Ke et al. (doi:10.1101/2024.01.08.574731).

Tests used:
[1] = melting temperature; fluorescence melt of hairpins on a sequencing array, two-state fit, raised by 9.35 °C to match UV melts; settings: sodium 0.088 M
Procedure, shortened: (§1)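 Cy3 fluorescence of library hairpins on a sequenced MiSeq flow cell, with annealed Cy3 and quencher oligos, was imaged in 50 mM Na-HEPES pH 8.0, 25 mM NaCl in 2.5 °C steps up to 60 °C. Signals were normalised to pre-quench Cy3 and to control variants. Melting temperature and folding enthalpy came from bootstrapped two-state fits, inverse-variance combined over four replicates. Fitted temperatures were raised by 9.35 °C to match UV melts.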

[2] = folding enthalpy; higher = less favourable; fluorescence melt of hairpins on a sequencing array, two-state fit; settings: sodium 0.088 M
Procedure, shortened: as §1

Row | Sequence | Tm [1] | folding enthalpy [2]
1 | GTTAGCGAAAGCTGGAAC ((((((....)))..))) | 27 °C | -8.68 kcal/mol
2 | GGGTGCACGAAAGTGCCC (((..(((....)))))) | 52.6 °C | -12.9 kcal/mol
3 | GCGGGTGGAAACATCCGC ((((.((....)).)))) | 64 °C | -43 kcal/mol
4 | GCAGATGAAAATCTGC ((((((....)))))) | 59.9 °C | -39 kcal/mol
5 | GCGCGGCGAAAGCCTAGC ((..(((....)))..)) | 61.1 °C | -26.9 kcal/mol
6 | GGCCCACGAAAGTGGCC (((.(((....)))))) | 65.4 °C | -17.8 kcal/mol
7 | GCTTCGCGAAAGCCAGGC ((.(.((....)).).)) | 30.3 °C | -9.39 kcal/mol
8 | GACCACGCGAAAGCGGTC (((..(((....)))))) | 47.3 °C | -13.2 kcal/mol
9 | GATCGTAGTACGATC ((((((...)))))) | 54.7 °C | -29.6 kcal/mol
10 | GATCCCACACGGGATC ((((((....)))))) | 63.1 °C | -43.7 kcal/mol
11 | GCAAAGCGAAAGCCCTGC (((..((....))..))) | 28.5 °C | -10.3 kcal/mol
12 | GCTTACGAAAGTAGAGC ((((((....))).))) | 43.3 °C | -24.4 kcal/mol
13 | GGTGACGGAAACGTCGCC ((.((((....)))).)) | 64.6 °C | -34 kcal/mol
14 | GTCTGCGGAAACACAGAC (((((.(....).))))) | 46.7 °C | -44.1 kcal/mol
15 | GTCTTCGAAAGAAAAGAC ((((((....)))..))) | 30.8 °C | -17.9 kcal/mol
16 | GCTTGACGAAAGTCAGC (((.(((....)))))) | 55.6 °C | -23.5 kcal/mol
17 | GCCATAGGAAACCATGGC (((((.(....).))))) | 47.7 °C | -34.2 kcal/mol
18 | GCGAAGCGAAAGCATAGC ((.(.((....)).).)) | 52.5 °C | -15.7 kcal/mol
19 | GATCACCCAGTGATC ((((((...)))))) | 57.2 °C | -38.1 kcal/mol
20 | GTAGCCGAAAGGCTATAC ((((((....)))..))) | 47.1 °C | -10.2 kcal/mol
21 | GCGGGCGAAAGCCTACGC ((((((....)))..))) | 61.5 °C | -18.8 kcal/mol
22 | GCTCGGCGAAAGCGCAGC (((..((....))..))) | 51.1 °C | -9.7 kcal/mol
23 | GACTCCGAAAGGACTGTC ((((((....)))..))) | 32.7 °C | -15.7 kcal/mol

Row | Sequence | Tm [1] | folding enthalpy [2]
24 | GGGTATCCGAAAGGACCC (((..(((....)))))) | 43.9 °C | -18.6 kcal/mol
25 | GGATCACGAAAGTGCTCC (((.(((....))).))) | 49.4 °C | -27.4 kcal/mol
26 | GCGTCCTAACGC ((((....)))) | 54.8 °C | -26.4 kcal/mol
27 | GGATCGGGAAACCGGTTC (.(.(((....))).).) | 38.2 °C | -20.1 kcal/mol
28 | GGTGAGGGAAACCTCACC (((((((....))))))) | 67.5 °C | -43.2 kcal/mol
29 | GATCGCCGGAGCGATC ((((((....)))))) | 68.9 °C | -31.6 kcal/mol
30 | GTGTACGGAAACGTGTAC ((..(((....)))..)) | 35.2 °C | -20.4 kcal/mol
31 | GTACGCGAAAGCGATAC ((((((....))).))) | 48.2 °C | -13.9 kcal/mol
32 | GTTTTGCGAAAGCACAAC (((.(((....))).))) | 44.2 °C | -28.1 kcal/mol
33 | GTCGGTGGAAACACTGGC (.(.(((....))).).) | 42.8 °C | -27.8 kcal/mol
34 | AATCGGAAACGATT (((((....))))) | 44.5 °C | -22.9 kcal/mol
35 | GATCCCGTTTGGGATC ((((((....)))))) | 63.6 °C | -43.4 kcal/mol
36 | ATGCAGAAATGCAT (((((....))))) | 46.2 °C | -24.1 kcal/mol
37 | GTCCTTGGAAACAAGAAC ((.((((....)))).)) | 30.5 °C | -14.2 kcal/mol
38 | GGAAAGGCGAAAGCCTCC (((..(((....)))))) | 41.3 °C | -10.6 kcal/mol
39 | GATCAGGTAGCTGATC ((((((....)))))) | 53.4 °C | -39.7 kcal/mol
40 | GCTAACGAAAGTTCAAGC ((((((....)))..))) | 30.9 °C | -12.5 kcal/mol
41 | GGCTCCGAAAGGAGGGCC ((((((....)))..))) | 52.5 °C | -15.8 kcal/mol
42 | TGTAAGAAATTACA (((((....))))) | 20.6 °C | -7.98 kcal/mol
43 | GCGAAGTTCGC ((((...)))) | 46.4 °C | -17 kcal/mol
44 | GCTCCTCGAAAGAGAGC (((.(((....)))))) | 49.2 °C | -30 kcal/mol
45 | GATCAGAAAGCTGATC ((((((....)))))) | 43 °C | -31.6 kcal/mol
46 | CGGGCGGAAACGCACCG ((((((....))).))) | 60.4 °C | -16.9 kcal/mol

Row | Sequence | Tm [1] | folding enthalpy [2]
47 | GGGGATGCGAAAGCACCC (((..(((....)))))) | 56.2 °C | -17.2 kcal/mol
48 | GGGTGTTCGAAAGAACCC (((..(((....)))))) | 52 °C | -16.7 kcal/mol
49 | GTCGACGGAAACGCCGAC ((((.((....)).)))) | 55.3 °C | -44.7 kcal/mol
50 | GGGTTAACGAAAGTTCCC (((..(((....)))))) | 37.4 °C | -21.2 kcal/mol
51 | GCACCGCGAAAGCGGAGC ((.((((....)))).)) | 69 °C | -16.4 kcal/mol
52 | GCACCGGCGAAAGCCTGC (((..(((....)))))) | 39.1 °C | -12.6 kcal/mol
53 | GATACCGAAAGGTTAATC ((((((....)))..))) | 25.3 °C | -11.1 kcal/mol
54 | GGATGCGAAAGCACTTCC ((((((....)))..))) | 42.2 °C | -17.4 kcal/mol
55 | GGCTCCGAAAGGAAAGCC ((((((....)))..))) | 54.3 °C | -30.1 kcal/mol
56 | GTATGCGGAAACGCGTAC (((.(((....))).))) | 55 °C | -31.9 kcal/mol
57 | GCGACCGGAAACGGCCAC (.(.(((....))).).) | 32.5 °C | -14.4 kcal/mol
58 | GATTTGGGAAACCAAGTC ((.((((....)))).)) | 38.8 °C | -28.7 kcal/mol
59 | GATCACGGTCGTGATC ((((((....)))))) | 60.7 °C | -39.6 kcal/mol
60 | GACTCCGAAAGGATAGTC ((((((....)))..))) | 41.5 °C | -22.5 kcal/mol
61 | GGACTGGGAAACCGGTCC ((((.((....)).)))) | 58.6 °C | -39.9 kcal/mol
62 | GCATATCGAAAGATTTGC (((.(((....))).))) | 46.8 °C | -37 kcal/mol
63 | GCATTGCGAAAGCAGAGC ((..(((....)))..)) | 47.5 °C | -18.2 kcal/mol
64 | CGTGACGGAAACGTTACG (((.(((....))).))) | 52.2 °C | -29.3 kcal/mol
65 | GCCCACGAAAGTGCAGGC ((((((....)))..))) | 50.1 °C | -28.1 kcal/mol
66 | GATCAAAGCATTGATC ((((((....)))))) | 43.7 °C | -36.8 kcal/mol
67 | GATCACAGCTGTGATC ((((((....)))))) | 59 °C | -41.9 kcal/mol
68 | CGCACGGAAACGTCTGCG ((((((....)))..))) | 42.6 °C | -23.8 kcal/mol
69 | GTCTTGGGAAACCAAGGC (.(((((....))))).) | 51 °C | -24.4 kcal/mol

Row | Sequence | Tm [1] | folding enthalpy [2]
70 | GGCATCCCGAAAGGGGCC (((..(((....)))))) | 52.3 °C | -18.9 kcal/mol
71 | GCCACGCGAAAGCGGCGC ((..(((....)))..)) | 60.8 °C | -15.9 kcal/mol
72 | GCACGCGAAAGCGATTGC ((((((....)))..))) | 45.9 °C | -14.2 kcal/mol
73 | GCCATGGGAAACCGTGGC ((((.((....)).)))) | 59 °C | -40.6 kcal/mol
74 | GTGCTCGAAAGAGTGCAC ((((((....)))..))) | 48.7 °C | -24 kcal/mol
75 | GTCCGCGAAAGCGAGGAC ((((((....)))..))) | 54.9 °C | -21 kcal/mol
76 | GAATATGAAAATATTC ((((((....)))))) | 39.8 °C | -24.6 kcal/mol
77 | GCATAAGGAAACTTACGC ((.((((....)))).)) | 31.6 °C | -21.7 kcal/mol
78 | CAGAGGAAACTCTG (((((....))))) | 45 °C | -21.1 kcal/mol
79 | GGGTCGGCGAAAGCCCCC (((..(((....)))))) | 46.1 °C | -13.9 kcal/mol
80 | GGTATCGGAAACGACACC (((.(((....))).))) | 43.4 °C | -30.7 kcal/mol
81 | GCGAAGCGAAAGCTCGC (((.(((....)))))) | 67.1 °C | -24.3 kcal/mol
82 | GTTAGACGAAAGTCCAAC (((.(((....))).))) | 38 °C | -17.3 kcal/mol
83 | GAGCAAGCGAAAGCTCTC (((..(((....)))))) | 35.1 °C | -11.6 kcal/mol
84 | GATCACCACGTGATC ((((((...)))))) | 58.9 °C | -38.5 kcal/mol
85 | GCCCGAACGAAAGTTGGC (((..(((....)))))) | 42.6 °C | -19.2 kcal/mol
86 | GATCGAGGTATCGATC ((((((....)))))) | 58.7 °C | -39.6 kcal/mol
87 | GTACCCGAAAGGGAATAC ((((((....)))..))) | 29.7 °C | -12.4 kcal/mol
88 | GATAGAGGAAACCCTATC (((((.(....).))))) | 30.8 °C | -20.3 kcal/mol
89 | GTATACGAAAGTACGTAC ((((((....)))..))) | 26.7 °C | -14 kcal/mol
90 | GGGTCCGAAAGGATCCC ((((((....))).))) | 60.1 °C | -31.5 kcal/mol
91 | GCGTGTGCGAAAGCACGC (((..(((....)))))) | 57.5 °C | -9.9 kcal/mol
92 | GAAGATACGAAAGTATTC (((..(((....)))))) | 27.7 °C | -8.74 kcal/mol
